In ChEMBL document CHEMBL1142894, “Preparation of 5-aryl-3-alkylthio-l,2,4-triazoles and corresponding sulfones with antiinflammatory-analgesic activity” (Bioorg Med Chem, 2007):
The source made the active and inactive calls. The rule behind the calls is not given here.

Key:
Mus musculus [1] = assay: Antiinflammatory activity against carrageenan-induced paw edema in Swiss albino mouse assessed as swelling thickness at 100 mg/kg, po after 270 mins; type: functional
In short: (§1)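 Oral dosing in 0.5% CMC; vehicle to controls. Then carrageenan (0.5 mg/25 ll, freshly suspended in 154 mM saline) injected into the right hind paw subplantar tissue; saline into the left paw. Right-left footpad thickness difference measured by dial gauge calliper every 90 min over 6 h. Inhibition % is relative to vehicle control. n = 6; mean ± SEM.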

Mus musculus [2] = assay: Analgesic activity against p-benzoquinone-induced abdominal constriction in Swiss albino mouse assessed as number of writhings at 25 mg/kg, po; type: functional, Abdomen
In short: (§2)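 Test samples given orally in 0.5% CMC; vehicle to controls. 60 min later, 2.5% (v/v) p-benzoquinone in distilled water, 0.1 ml/10 g, given i.p. Mice housed singly; writhes counted for 15 min starting 5 min after injection. Activity is % change from vehicle controls. n = 6; mean ± SEM.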

Mus musculus [3] = assay: Inhibition of p-benzoquinone-induced writhing in Swiss albino mouse at 100 mg/kg, po relative to control; type: functional
In short: (§3)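 Mice, n = 6 per group, dosed orally with a suspension in 0.5% sodium CMC. 60 min later, 0.1 ml/10 g of 2.5% […] p-benzoquinone in distilled water given ip. Abdominal writhes counted per animal for 15 min, starting 5 min after injection. Expressed as % change in mean writhing count versus vehicle controls.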

Mus musculus [4] = assay: Analgesic activity against p-benzoquinone-induced abdominal constriction in Swiss albino mouse assessed as number of writhings at 100 mg/kg, po; type: functional, Abdomen; in short: as §2
Mus musculus [5] = assay: Inhibition of carrageenan-induced paw edema in Swiss albino mouse at 100 mg/kg, po after 270 mins relative to control; type: functional; conditions: 4.5 h; in short: as §1
Mus musculus [6] = assay: Inhibition of p-benzoquinone-induced writhing in Swiss albino mouse at 50 mg/kg, po relative to control; type: functional; in short: as §3
Mus musculus [7] = assay: Acute toxicity in Swiss albino mouse assessed as lethal effect at 200 mg/kg/day, po after 72 hrs; type: organism-based; set-up: route oral; conditions: in vivo
In short: (§4)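 Oral single dose suspended in 0.5% carboxymethylcellulose, given after a 24 h fast; food and water returned 1 h after dosing. Vehicle-only controls. Mice observed at 1 h, then once daily for 72 h, for toxic signs and mortality.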

Mus musculus [8] = assay: Inhibition of carrageenan-induced paw edema in Swiss albino mouse at 50 mg/kg, po after 180 mins relative to control; type: functional; conditions: 3 h; in short: as §1
Mus musculus [9] = assay: Inhibition of carrageenan-induced paw edema in Swiss albino mouse at 25 mg/kg, po after 180 mins relative to control; type: functional; conditions: 3 h; in short: as §1
Mus musculus [10] = assay: Analgesic activity against p-benzoquinone-induced abdominal constriction in Swiss albino mouse assessed as number of writhings at 50 mg/kg, po; type: functional, Abdomen; in short: as §2
Mus musculus [11] = assay: Antiinflammatory activity against carrageenan-induced paw edema in Swiss albino mouse assessed as swelling thickness at 50 mg/kg, po after 180 mins; type: functional; in short: as §1
Mus musculus [12] = assay: Inhibition of carrageenan-induced paw edema in Swiss albino mouse at 200 mg/kg, po after 360 mins relative to control; type: functional; conditions: 6 h; in short: as §1
Mus musculus [13] = assay: Antiinflammatory activity against carrageenan-induced paw edema in Swiss albino mouse assessed as swelling thickness at 50 mg/kg, po after 90 mins; type: functional; in short: as §1
Mus musculus [14] = assay: Inhibition of carrageenan-induced paw edema in Swiss albino mouse at 25 mg/kg, po after 360 mins relative to control; type: functional; conditions: 6 h; in short: as §1
Mus musculus [15] = assay: Inhibition of carrageenan-induced paw edema in Swiss albino mouse at 50 mg/kg, po after 270 mins relative to control; type: functional; conditions: 4.5 h
In short: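 Mice, n = 6 per group. Test agent given orally as a suspension in 0.5% sodium CMC in distilled water; controls received vehicle only. Afterwards, 0.5 mg/25 ll carrageenan in saline (154 mM NaCl) injected subplantar into the right hind paw, saline into the left. Right-minus-left footpad thickness measured by dial gauge caliper every 90 min for 6 h. Inhibition is relative to vehicle-control group means.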

Mus musculus [16] = assay: Gastric-ulcerogenic effect in Swiss albino mouse assessed as lesions at 50 mg/kg, po; type: functional, organism-based; set-up: dose 50 mg/kg
In short: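 Mice killed under deep ether anesthesia 3 h after the writhing test; the oral dose in 0.5% CMC was the one used in that test. Stomachs removed, opened along the great curvature and examined under a dissecting microscope for lesions or bleeding. Reported as ratio of ulceration; n = 6.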

Mus musculus [17] = assay: Antiinflammatory activity against carrageenan-induced paw edema in Swiss albino mouse assessed as swelling thickness at 100 mg/kg, po after 90 mins; type: functional; in short: as §1
Mus musculus [18] = assay: Acute toxicity in Swiss albino mouse assessed as lethal effect at 25 mg/kg/day, po after 72 hrs; type: organism-based; set-up: route oral; conditions: in vivo; in short: as §4
Mus musculus [19] = assay: Inhibition of carrageenan-induced paw edema in Swiss albino mouse at 200 mg/kg, po after 180 mins relative to control; type: functional; conditions: 3 h; in short: as §1
Mus musculus [20] = assay: Antiinflammatory activity against carrageenan-induced paw edema in Swiss albino mouse assessed as swelling thickness at 25 mg/kg, po after 360 mins; type: functional; in short: as §1
Mus musculus [21] = assay: Antiinflammatory activity against carrageenan-induced paw edema in Swiss albino mouse assessed as swelling thickness at 50 mg/kg, po after 270 mins; type: functional; in short: as §1
Mus musculus [22] = assay: Inhibition of carrageenan-induced paw edema in Swiss albino mouse at 200 mg/kg, po after 270 mins relative to control; type: functional; conditions: 4.5 h; in short: as §1
Mus musculus [23] = assay: Antiinflammatory activity against carrageenan-induced paw edema in Swiss albino mouse assessed as swelling thickness at 25 mg/kg, po after 270 mins; type: functional; in short: as §1
Mus musculus [24] = assay: Antiinflammatory activity against carrageenan-induced paw edema in Swiss albino mouse assessed as swelling thickness at 100 mg/kg, po after 360 mins; type: functional; in short: as §1

Compound: CCS(=O)(=O)c1nc(-c2ccccc2)n[nH]1
- Activity (Mus musculus [1]): 39.2 10^-2mm
- Activity (Mus musculus [2]): 38.2
- inhibition in vivo at 100 mg/kg (Mus musculus [3]): 41.9%
- Activity (Mus musculus [4]): 27.5
- inhibition in vivo at 100 mg/kg (Mus musculus [5]): 33.3%
- inhibition in vivo at 50 mg/kg (Mus musculus [6]): 48.1%
- Activity (Mus musculus [7]): Non-toxic
- inhibition in vivo at 50 mg/kg (Mus musculus [8]): 30.5%
- inhibition in vivo at 25 mg/kg (Mus musculus [9]): 7.7%
- Activity (Mus musculus [10]): 26.7
- Activity (Mus musculus [11]): 41.3 10^-2mm
- inhibition in vivo at 200 mg/kg (Mus musculus [12]): 9.4%
- Activity (Mus musculus [13]): 39.2 10^-2mm
- inhibition in vivo at 25 mg/kg (Mus musculus [14]): 13.3%
- inhibition in vivo at 50 mg/kg (Mus musculus [15]): 31.2%
- Activity (Mus musculus [16]): Active
- Activity (Mus musculus [17]): 33.2 10^-2mm
- Activity (Mus musculus [18]): Non-toxic
- inhibition in vivo at 200 mg/kg (Mus musculus [19]): 11.9%
- Activity (Mus musculus [20]): 62.4 10^-2mm
- Activity (Mus musculus [21]): 44.6 10^-2mm
- inhibition in vivo at 200 mg/kg (Mus musculus [22]): 11.1%
- Activity (Mus musculus [23]): 58.1 10^-2mm
- Activity (Mus musculus [24]): 43.5 10^-2mm
